# Compound activity (PubChem BioAssay)
# A selection: hits, their analogues and other compounds. The true share with any hit is near 1.8%.
# NPY-Y1 PAM-ag = human NPY-Y1 potentiation or agonism, primary screen | P25929 | NPY-Y1 expressing cells, potentiator/agonist activation | activation, % at 3.6 µM | 220,000 tested, 0.37% active | AID 1304; in the data active means activation above about 33%, passing the limit was not always enough;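 further: cells stimulated with NPY at EC10 then isoproterenol at EC100; 0% = low agonist plus stimulus and 100% = saturating agonist plus stimulus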
# Target sequence (P25929 whole entry, looked up): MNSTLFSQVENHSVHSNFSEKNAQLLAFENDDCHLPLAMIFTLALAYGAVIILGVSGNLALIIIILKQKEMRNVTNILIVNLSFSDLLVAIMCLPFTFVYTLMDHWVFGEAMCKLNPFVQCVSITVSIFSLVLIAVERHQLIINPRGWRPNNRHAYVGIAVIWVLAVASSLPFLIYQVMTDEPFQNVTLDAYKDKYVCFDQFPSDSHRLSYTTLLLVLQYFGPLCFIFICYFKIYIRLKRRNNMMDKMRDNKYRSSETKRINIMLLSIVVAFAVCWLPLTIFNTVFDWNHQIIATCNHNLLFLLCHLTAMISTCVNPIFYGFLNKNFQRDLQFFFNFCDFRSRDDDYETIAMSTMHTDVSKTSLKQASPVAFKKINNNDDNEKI
# NPY Y1 blocker = blocks the human neuropeptide Y Y1 receptor; AID 1040; HEK293-CNG Y1 cells, membrane potential fluorescence; NPY at EC95, then isoproterenol; P25929; inhibition, % at 3.6 µM; 200,000 tested, 1% active;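 active means inhibition above the campaign mean inhibition of all tested compounds plus 3 SD, cut at about 20% in these data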;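 further: 0% = DMSO wells given NPY plus isoproterenol and 100% = isoproterenol alone without NPY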
#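 System: HEK293 cells with Y1 receptor plus CNG channel / Probe or stimulus: NPY 25 nM then isoproterenol 1 µM plus Ro 20-1724 25 µM / Compound: one concentration, 3.6 µM, in 0.4% DMSO / Schedule: compound incubation 1 h at room temperature, readout 45 min post-stimulation / Measured by: membrane potential fluorescence / Read-out: % inhibition of NPY effect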
# NPY-Y2 antag = blocks the human neuropeptide Y Y2 receptor; NPY-Y2 expressing cells, antagonist mode; inhibition, % at 2.7 µM; 140,000 tested, 0.99% active;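 further: 0% = vehicle with agonist challenge and 100% = reference antagonist with challenge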
# NPY2 pot ag = potentiates or activates human NPY-Y2 receptor; 220,000 tested, 0.45% active; cells expressing NPY-Y2, potentiator/agonist read-out; P49146; activation, % at 3.6 µM; in the data active means activation above about 27%;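 further: cells stimulated with NPY near EC25 plus isoproterenol at EC100; 0% = vehicle plus submaximal agonist and 100% = vehicle plus saturating agonist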
# NPY-Y1 ant conf = confirmation of human neuropeptide Y receptor Y1 antagonists; shares compounds with NPY Y1 blocker; HEK293-CNG NPY-Y1, membrane potential fluorescence, cAMP; NPY challenge against isoproterenol-raised cAMP; inhibition, % at 3.6 µM; 1,200 tested, 21% active; in the data active means inhibition above about 20%;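 further: 0% = vehicle with agonist plus stimulus and 100% = stimulus alone without agonist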
# NPY2 antag ctr = counter-screen for NPY-Y1 antagonists: human NPY-Y2 antagonism | inhibition, % at 3.6 µM | 1,200 tested, 28% active | shares compounds with NPY Y1 blocker | HEK293 NPY-Y2 CNG membrane potential fluorescence; cells given NPY, then isoproterenol;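 further: 0% = DMSO with agonist challenge and 100% = reference antagonist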
# Starred values were filed as active, the others as inactive; . = no result shown. Unless noted, no stated cut-off is given here; in the data, active means inhibition above about 17%; inactive means the rest.
SMILES,NPY-Y1 PAM-ag,NPY Y1 blocker,NPY-Y2 antag,NPY2 pot ag,NPY-Y1 ant conf,NPY2 antag ctr
Cc1c(Cl)ccc2c(C(=O)NCCN3CCCCC3)cc(-c3ccccn3)nc12,-102,25*,.,-63,20,29*
CCN(CC)S(=O)(=O)c1cc(C(=O)OCC(=O)NC(=O)c2cccn2C)ccc1C,-5,0,3,-2,.,.
Cc1ccc(C(C(=O)NC2CCCC2)N(Cc2cccnc2)C(=O)c2snc(C(N)=O)c2N)o1 (stereo not given),4,0,4,-3,.,.
Cc1ccc(NC(=S)N2CCCCC2)cc1C,-10,.,.,-16,.,.
CC(C)C(C)(C#N)NC(=O)CSc1nc(C2CCCCC2)n(-c2ccccc2)n1 (stereo not given),16,1,4,1,.,.
COc1ccc(NC(=O)c2sccc2SCc2cccc(C(F)(F)F)c2)cc1,-26,32*,6,-27,7,8
COc1ccc(CCN2C(=O)CSC2=Nc2ccc(C(C)C)cc2)cc1OC,-9,.,.,17,.,.
COc1ccc(CN(C(=O)c2nsc(Cl)c2Cl)C(C(=O)NC2CCCCC2)c2ccc(OC)cc2)cc1 (stereo not given),-24,22*,17,-24,20,16
CN(c1cccc(Cl)c1)S(=O)(=O)c1cccc(C(=O)NC2=NCCS2)c1,0,-5,2,14,.,.
CCOc1ccccc1-c1nn2c(Cc3ccccc3)nnc2s1,-74,52*,10,-19,32*,59*
CCCCCCNC(=O)CCCCCNS(=O)(=O)c1ccc(Br)cc1,16,-1,.,7,.,.
CCOC(=O)c1c(N)n(-c2ccc(N)cc2)c2nc3ccccc3nc12,21,2,-1,13,.,.
O=C(Cc1ccccc1)Nc1c2c(nn1-c1cccc(Cl)c1)CS(=O)(=O)C2,-13,22*,9,-16,17,8
CCOc1cc(S(=O)(=O)Nc2ccc(Cl)cn2)ccc1F,-37,9,4,-5,.,.
COc1ccc2c(c1)c(C(O)CN1CCC(Cc3ccccc3)CC1)c(C)n2C (stereo not given),0,21*,12,2,10,10
COc1ccc(C2=NOC(C(=O)NCc3ccccc3)C2)cc1 (stereo not given),-18,29*,8,-12,13,19*
COc1ccc(-c2csc3nc(C)nc(N4CCN(c5ccc(C(C)=O)cc5)CC4)c23)cc1OC,8,6,.,4,.,.
O=C(NCc1ccco1)C1CCN(S(=O)(=O)c2ccc(-n3cnnn3)cc2)CC1,-6,21*,2,5,0,3
CCSc1nc2ccc(N3C(=O)C4C5C=CC(C5)C4C3=O)cc2s1 (stereo not given),-9,3,4,1,.,.
C=CCn1c(=N)n(CC(O)COc2ccccc2OC)c2ccccc21 (stereo not given),-8,12,12,-9,.,.
CCOc1ccc(N=C(NN)c2ccc3ccccc3n2)cc1,-40,24*,11,-20,4,8
COC(=O)c1ccccc1NC(=O)c1ccc(COc2ccc(C)c(C)c2)o1,-5,29*,10,5,10,12
COc1ccc(OC)c(NC(=O)COC(=O)c2c3c(nc4ccccc24)CCCC3)c1,-31,8,11,-13,.,.
CCN(C(=O)[C@@H]1CCCN1C(=O)c1cccs1)c1nc2cc(Cl)ccc2s1,-13,10,-1,-10,.,.
Cc1cccc(OCCNC(=O)c2ccc(Oc3ccc(C(F)(F)F)cc3[N+](=O)[O-])cc2)c1,-41,22*,9,-27,28*,15
SMILES,NPY-Y1 PAM-ag,NPY Y1 blocker,NPY-Y2 antag,NPY2 pot ag,NPY-Y1 ant conf,NPY2 antag ctr
CC1Cc2ccccc2N1C(=O)c1cc2sccc2n1Cc1ccc(F)cc1 (stereo not given),-39,20*,11,-12,8,15
Cc1cccc(C(C)(C)C)c1OCCCCN1CCCC1,-23,21*,9,-17,10,15
Cc1ccc(C(=O)c2cc([N+](=O)[O-])ccc2N2CC(C)OC(C)C2)cc1 (stereo not given),-10,0,4,6,.,.
NS(=O)(=O)c1ccc(CNC(=S)NC2CC2)cc1,-30,2,.,-8,.,.
COc1cccc(C2=NOC(C(=O)NCc3ccccc3)C2)c1 (stereo not given),-30,45*,10,-39,17,28*
O=C(c1cc2sccc2n1Cc1ccc(F)cc1)N1CCCc2ccccc21,-30,24*,15,-10,12,19*
CC(C)C(NC(=O)c1ccco1)C(=O)OCC(=O)Nc1ccc(C(N)=O)cc1 (stereo not given),6,8,.,20,.,.
CCOc1ncccc1C(=O)N1CCN(c2cccc(C)c2C)CC1,-18,24*,.,-22,9,10
CCCCn1c(SCC(=O)N2CCC(C)CC2)nc2ccsc2c1=O,21,21*,17,-19,13,4
Clc1ccc(-c2nnc3c4ccccc4nc(N4CCOCC4)n23)cc1Cl,-17,21*,10,-9,6,8
CC(C)(C)C(=O)OCc1nc(-c2ccc(C(F)(F)F)cc2)cs1,-32,.,.,-7,.,.
COn1c(=O)c(-c2cccs2)[n+]([O-])c2ccccc21,-16,25*,10,-16,10,8
N#CC1=C(N)Oc2n[nH]c(-c3cccnc3)c2C1c1ccc([N+](=O)[O-])o1 (stereo not given),-7,-2,.,-5,.,.
CCOC(=O)C(C(=O)OCC)c1cc(Br)c2noc3c2c1C(=O)c1ccccc1-3,-17,1,2,-6,.,.
COC(=O)c1ccc(NC(=O)c2ccccc2-c2ccccc2C(=O)O)cc1,14,1,.,2,.,.
CC(NCc1ccc(-c2ccccc2)cc1)C(O)c1ccccc1 (stereo not given),-78,20*,10,-28,18,29*
CCOc1ccc(CNC(=O)c2ccc(Sc3ccc(Cl)cc3)c(NC(C)=O)c2)cc1,-70,41*,16,-35,24*,20*
CN(Cc1c(C(=O)N2CCc3ccccc3C2)nc2ccc(Cl)cn12)C(C1CC1)C1CC1,-14,25*,.,-7,14,12
Cc1ccccc1OCC(O)CN1CCN(C)CC1 (stereo not given),-1,0,.,-5,.,.
O=C(CCCOc1ccccc1)Nc1ccncc1,0,-3,2,-8,.,.
COc1ccc(Nc2ccc(C(=O)O)cc2[N+](=O)[O-])cc1,-21,22*,6,3,4,9
CCCCCCCCCCOC(=O)C[N+](C)(C)C/C=C(/C)Cl,-1,23*,15,-3,11,12
CN(C)S(=O)(=O)c1cc(NC(=O)COC(=O)c2ccc3c(c2)OCO3)ccc1Cl,-19,-1,2,-13,.,.
COc1ccc(-c2cc(C(F)(F)F)n3ncc(C(=O)NCC4CCCO4)c3n2)cc1OC (stereo not given),0,-1,4,2,.,.
CC(=O)c1c(OC(=O)c2ccco2)c2ccccc2n1C,-6,1,4,-8,.,.
NC(=O)C1CCN(CCS(=O)(=O)c2ccc(Cl)cc2)CC1,11,.,.,13,.,.
